Screening results (PubChem BioAssay)
An excerpt weighted towards active compounds, which were near 2.1% of everything screened.
HTR2A ag = mouse Htr2a agonists via beta-arrestin recruitment, primary screen, cell-based, luminescence; CHO-K1 mHTR2A beta-arrestin complementation; percent of 30 µM serotonin response; 5-hydroxytryptamine receptor 2A (Mus musculus), P35363; AID 624169, 2012; 360,000 compounds, 0.66% hits; activation, % at 7.6 µM;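 active = activation above a run cutoff, the mean activation of all tested compounds plus 3 SD, cut at about 14% in these data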;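 also: 0% = plate median of compound wells and 100% = 30 µM serotonin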
APJ ag = agonists of human apelin receptor APJ, primary screen, CHO-K1 cells, PathHunter beta-arrestin, luminescence. P35414. 0% DMSO wells, 100% apelin. activation, % at 20 µM. 330,000 compounds, 0.11% hits;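 active = activation more than six SD over the plate average, tested at 20 µM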;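 also: 0% = DMSO alone and 100% = apelin-13 at 10 nM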
Target sequence (P35414 whole entry, looked up): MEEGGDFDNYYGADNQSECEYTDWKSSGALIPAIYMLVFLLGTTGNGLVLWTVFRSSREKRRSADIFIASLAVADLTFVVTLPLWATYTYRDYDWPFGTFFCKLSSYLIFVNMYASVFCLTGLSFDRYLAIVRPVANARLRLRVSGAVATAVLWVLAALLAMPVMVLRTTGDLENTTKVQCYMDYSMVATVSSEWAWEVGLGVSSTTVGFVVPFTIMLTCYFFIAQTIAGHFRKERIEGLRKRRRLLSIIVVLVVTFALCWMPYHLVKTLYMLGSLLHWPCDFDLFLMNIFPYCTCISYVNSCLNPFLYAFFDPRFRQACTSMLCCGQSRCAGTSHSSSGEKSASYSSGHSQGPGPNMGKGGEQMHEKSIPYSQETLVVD
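Assay system: engineered CHO-K1 APJ arrestin reporter cells; Amount: 1000 CHO-K1 reporter cells seeded per well; Dosing: one dose, 20 µM compound, 1% DMSO; Times: compound stimulation 90 min at 25 °C, detection 60 min; Measured by: luminescent beta-gal fragment complementation, chemiluminescent substrate; Read-out: APJ–arrestin association signal; Controls: DMSO vs Apelin-13 10 nM.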
CCR6 antagonist = CCR6 receptor antagonists, primary screen, cell-based, CHO-K1, luminescence, beta-arrestin, uHTS; C-C chemokine receptor type 6 (Homo sapiens), P51684; CHO-K1 CCR6 PathHunter beta-arrestin, CCL20-stimulated; inhibition, % at 20 µM; 340,000 compounds, 0.49% hits; AID 493098, 2011;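 active = compounds whose inhibition of the agonist-driven luminescence signal at 20 µM reaches about 50%, limit read from the data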;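 also: cells stimulated with CCL20 at 14 nM final; plate controls were DMSO with CCL20 for no effect and DMSO without agonist for full effect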
CXCR6 block = CXCR6 receptor inhibitors, primary screen, cell-based, beta-arrestin, luminescence, CHO-K1 PathHunter, 1536-well. C-X-C chemokine receptor type 6 (Homo sapiens), O00574. inhibition, % at 20 µM. 360,000 compounds, 0.36% hits; in the data active = inhibition above about 34%, passing the limit was not always enough;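 also: antagonist mode with CXCL16 agonist at 10 nM final; 0% = 10 nM CXCL16 with DMSO and 100% = unstimulated wells without agonist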
EBI2 block = EBI2 receptor antagonists, beta-arrestin recruitment, primary screen, cell-based, luminescence, 7a,25-OHC stimulation, uHTS | inhibition, % at 5 µM | AID 651636, 2012 | 360,000 compounds, 0.81% hits | 7a,25-OHC stimulated; in the data active = inhibition above about 38%;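 also: enzyme fragment complementation signal reports receptor beta-arrestin coupling in cells; 0% = agonist plus DMSO wells and 100% = wells without agonist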
APJ antagonist = antagonists of human apelin receptor APJ, primary screen, CHO-K1 cells, beta-arrestin complementation, luminescence; inhibition, % at 20 µM; 330,000 compounds, 0.32% hits; P35414; AID 2521, 2010;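 active = inhibition above about 40% at 20 µM, limit read from the data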;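 also: cells challenged with 10 nM apelin-13 agonist together with compound; plate controls were apelin-13 plus DMSO wells for no effect and DMSO wells lacking apelin-13 for full effect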
EBI2 antag conf = EBI2 antagonist hit retest, beta-arrestin, confirmation, cell-based, single concentration, luminescence, 7a,25-OHC stimulation. 2,400 compounds, 29% hits. inhibition, % at 5 µM. shares compounds with EBI2 block. AID 651997, 2013. 7a,25-OHC antagonism;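 active = inhibition of at least 50%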
EBI2 agonist = EBI2 agonist activity of antagonist hits, confirmation, counter-screen for EBI2 antagonist project, cell-based, single concentration, agonist mode, luminescence; 2,400 tested, under 10 active; activation, % at 5 µM; shares compounds with EBI2 block; AID 652000, 2013; EBI2-expressing cells, 60 min; 0% vehicle, 100% 7α,25-dihydroxycholesterol control;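 active = activation of at least 50%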
bGal counter = E. coli beta-galactosidase enzyme inhibition, confirmation, counter-screen for EBI2 antagonist project, biochemical, luminescence, single concentration; shares compounds with EBI2 block; purified beta-galactosidase, luminescent Galacton Star, 15 min; inhibition, % at 5 µM; 2,400 compounds, 1% hits;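 active = replicate-average signal at least 3 plate SD below neutral wells, shown as high inhibition, flagging enzyme-inhibiting false positives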;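 also: 0% = DMSO wells with enzyme and 100% = wells lacking enzyme; higher means stronger loss of beta-gal luminescence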
The depositor's hits bear a star; x = no result shown.

SMILES	HTR2A ag	APJ ag	CCR6 antagonist	CXCR6 block	EBI2 block	APJ antagonist	EBI2 antag conf	EBI2 agonist	bGal counter
CC(C)OC(=O)C(C#N)c1nc2ccccc2nc1N1CCCC1 (centres undefined)	-3	-2	43	12	5	19	x	x	x
COc1cc(NC(=O)Nc2cccc(Cl)c2)c(C(=O)O)cc1OC	1	3	-24	-3	-7	17	x	x	x
COc1cc(-c2nc3cc(C)ccn3c2NC2CCCCC2)ccc1-c1ccc(C(C)=O)cc1	0	7	8	10	59*	13	46	-2	-2
Cc1cccc(N(C(=O)c2snc(C(N)=O)c2N)C(C(=O)NC2CCCC2)c2ccc(C)o2)c1 (centres undefined)	1	-2	-5	2	51*	8	56*	0	-16
CCCCNC(=O)C1c2ccccc2OCC(=O)N1CCc1ccccc1 (centres undefined)	4	x	x	8	-4	x	x	x	x
Cc1cc(C)nc(SCC(=O)Nc2ccc(N3CCOCC3)c(Cl)c2)n1	1	-2	3	-3	-12	-2	x	x	x
CCOc1cc(/C=N/NC(=O)COc2nc(C)cc(COC)c2C#N)ccc1O	1	-2	-15	3	62*	0	36	2	1
COc1ccc(-c2cc(C3CCN(Cc4cccc(C(F)(F)F)c4)CC3)[nH]n2)cc1	-1	1	-22	3	55*	-5	31	0	9
O=C(CSc1ccc(Br)cc1)N1CCN(S(=O)(=O)c2ccccc2)CC1	-3	-7	-5	0	90*	-4	67*	1	6
O=C(CS(=O)c1ccccc1[N+](=O)[O-])Oc1ccc(Br)cc1 (centres undefined)	3	0	-2	-7	-10	-14	x	x	x
O=C(O)COc1ccc(/C=N/NC(=O)Cc2ccc(Cl)cc2)cc1	-2	-3	9	-10	2	-29	x	x	x
O=C(N/N=C/c1c[nH]c2ccccc12)c1sc2ccccc2c1Cl	-6	-1	16	-5	4	11	x	x	x
Cc1ccc2oc(=O)n(CCOc3ccccc3C)c2c1	-4	-4	9	-3	43	-6	x	x	x
COc1ccc(NC(=O)c2ccc(NS(=O)(=O)c3c(C)noc3C)cc2)cc1OC	0	-4	9	4	-2	15	x	x	x
O=C(CSCc1c(Cl)cccc1Cl)Nc1ccccc1-c1ccccc1	-1	x	37	7	41*	x	27	1	1
Cc1nc2c(OCc3ccc(Cl)cc3Cl)cccn2c1N(C)Cc1cccs1	-15	x	x	25	42*	x	29	-1	-12
NS(=O)(=O)c1cccc(Nc2nc3ccccc3nc2NS(=O)(=O)c2ccc(Cl)cc2)c1	7	-5	-4	2	63*	-3	53*	-1	6
CC(CCc1ccccc1)NCc1ccc(Cl)cc1Cl (centres undefined)	3	-1	10	-4	62*	7	32	1	2
C=CCn1c(C2CC2)n[nH]c1=S	6	-1	5	-1	-4	5	x	x	x
COc1ccc(NC(=O)c2ccc(OC(F)F)cc2)cc1Cl	0	-2	15	-4	46*	6	54*	-1	-11
COc1ccc(-n2nnnc2C(c2cccc3ccccc23)N2CCN(C/C=C/c3ccccc3)CC2)cc1 (centres undefined)	-11	x	x	13	63*	x	32	1	2
CCOc1cc(CNc2ccc(Br)cc2)cc(Br)c1OCC(=O)NC(C)(C)C	0	2	18	-2	66*	-14	7	1	2
COc1ccccc1N1CCN(C(=O)c2ccc(-c3ccccc3)cc2)CC1	-11	0	12	-3	74*	11	40	-1	-9
CCN1C(=O)/C(=C/c2nc3ccccc3c(=O)n2-c2ccccc2)c2ccccc21	5	-4	-9	12	45*	9	51*	2	-1
CC(=O)C1C(c2ccccc2)c2c(n[nH]c2C)CC1(C)O (centres undefined)	8	-2	2	-9	0	6	x	x	x
SMILES	HTR2A ag	APJ ag	CCR6 antagonist	CXCR6 block	EBI2 block	APJ antagonist	EBI2 antag conf	EBI2 agonist	bGal counter
CC(=O)c1ccc(OCC(=O)N2CCN(S(=O)(=O)c3ccc(C)cc3C)CC2)cc1	-10	-1	-16	-4	65*	-7	29	0	9
Cc1ccc(C(=O)NNC2=NCCC2)cc1	-3	-1	-6	-4	-3	11	x	x	x
O=C(/C=C/c1ccccc1)N/C(=C/c1ccccc1)C(=O)Nc1ccc(C(=O)O)cc1	-3	0	1	1	0	5	x	x	x
O=C(c1cc(-c2ccccc2)on1)N1CCN(c2ccccc2)CC1	8	-4	9	-5	22	15	x	x	x
CC1CCC(NC(=O)CC(C)(C)Cc2nc3ccccc3c(=O)[nH]2)CC1 (centres undefined)	-1	-5	6	-6	6	16	x	x	x
COC1C=CC(CNC(=O)c2cc3c(=O)n4cccc(C)c4nc3n2C)(OC)O1 (centres undefined)	1	-2	13	25	49*	-10	-8	2	6
CNC(=O)c1sc(SC)cc1-c1ccc(Cl)cc1	0	2	7	2	50*	11	37	1	5
O=C(c1cccc(NS(=O)(=O)c2ccccc2)c1)N1CCN(c2ccccc2)CC1	6	-4	4	-9	-8	15	x	x	x
c1ccc(CNc2nc(-c3ccccc3)nc3ccccc23)cc1	-3	-2	6	-8	-21	14	x	x	x
Cc1ccc(S(=O)(=O)Nc2ccc(Nc3nccn4c(-c5ccccc5Oc5ccccc5)cnc34)cc2)cc1	2	x	x	-2	18	x	x	x	x
CCc1ccc(CN(Cc2cccnc2)C(=O)/C=C/c2ccc(OC)cc2)cc1	5	-2	15	10	62*	-17	27	-1	-3
